PfM18AAP inh: PfM18AAP enzyme inhibition | recombinant PfM18AAP, H-Glu-NHMec fluorogenic cleavage | inhibition, % at 7.35 µM | 1.2% of 290,000 active;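 active = inhibition above the campaign mean inhibition over all tested compounds plus 3 SD, cut at about 28% in these data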;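 also: 0% = plate median of test compound wells and 100% = 2 mM ZnCl2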
IMP-1 inh: blocks Pseudomonas aeruginosa IMP-1 metallo-beta-lactamase. inhibition, % at 5.6 µM. purified IMP-1, nitrocefin hydrolysis, epi-absorbance fluorescence. AID 1556. 0.45% of 290,000 active;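 active = inhibition above the mean plus 3 SD of all compounds in the same screening run, cut at about 4.5% in these data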;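 also: 0% = IMP-1 with DMSO and 100% = DMSO wells lacking enzyme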
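assay system = purified recombinant IMP-1 metallo-beta-lactamase enzyme | schedule = 15 min preincubation plus 25 min reaction at 25 °C | signal = Epi-absorbance fluorescence, 480 nm excitation, 530 nm emission | read-out basis = percent inhibition from optical density relative to buffer-blank wells | controls = IMP-1 with DMSO as 0%, enzyme-free DMSO as 100%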
VIM-2 inh: inhibitors of Pseudomonas aeruginosa VIM-2 metallo-beta-lactamase; 0.89% of 290,000 active; purified VIM-2, nitrocefin hydrolysis, epi-absorbance fluorescence; inhibition, % at 5.6 µM; AID 1527;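 active = inhibition above the mean of all tested compounds plus 3 SD, cutoff set per screening run, cut at about 7.5% in these data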;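 also: red hydrolysis product quenches plate fluorescence so inhibitors raise well fluorescence; 0% = enzyme with DMSO and 100% = DMSO without enzyme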
CTSL1 counter: cathepsin L1 inhibition, PFM18AAP counter-screen. recombinant F. hepatica cathepsin L1, Z-Leu-Arg-MCA fluorescence. inhibition, % at 5.96 µM. 0.49% of 300,000 active;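 active = inhibition above the mean of all tested compounds plus 3 SD, set per screening campaign, cut at about 17% in these data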;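 also: 0% = plate median of test compound wells and 100% = 1 µM Z-Phe-Ala-diazomethylketone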
Numbers without * were called inactive. Hits are enriched below; roughly 2.7% of the tested compounds scored in any of these assays.

Results for O=C1c2cccc3c(O)ccc(c23)C(=O)N1Cc1ccccc1 ?
PfM18AAP inh: 12; IMP-1 inh: 4; VIM-2 inh: 11*; CTSL1 counter: 2

Results for CCn1c(=O)c2cc(C(=O)N(C)CC(OC)OC)sc2c2ccccc21 ?
PfM18AAP inh: 0; IMP-1 inh: -3; VIM-2 inh: 7; CTSL1 counter: -1

How did Cn1cnc2c(oc3ccccc32)c1=O do in these assays?
CTSL1 counter: 7

What do the screens show for `COC(=O)c1c(C)[nH]c(C(=O)CSc2ccc(Cl)cc2)c1C`?
PfM18AAP inh: 4; IMP-1 inh: -3; VIM-2 inh: -4; CTSL1 counter: 5

Results for O=C(NCCN1CCOCC1)c1cc(Cl)ccc1Cl ?
PfM18AAP inh: -3; IMP-1 inh: -4; VIM-2 inh: -2

How did O=c1c2ccccc2oc2ccc(NCCCN3CCOCC3)cc12 do in these assays?
PfM18AAP inh: 5; IMP-1 inh: 0; VIM-2 inh: 9.8*; CTSL1 counter: 5

How did NC(=O)c1cc(-c2csc(NCCc3ccccc3)n2)ccc1O do in these assays?
PfM18AAP inh: 12; IMP-1 inh: 5.0*; VIM-2 inh: 0; CTSL1 counter: 3

Results for CCOC(=O)N1CCC(NC(=O)c2csc3c2CCCC3)CC1 ?
PfM18AAP inh: -2; IMP-1 inh: -5; VIM-2 inh: -4; CTSL1 counter: -3

Results for O=C1C(Cl)=C(N2CCOCC2)C(=O)N1c1ccc(Br)cc1 ?
PfM18AAP inh: 20; IMP-1 inh: 0; VIM-2 inh: -1; CTSL1 counter: 35*

Results for Cc1nn(-c2ccccc2)c(N2CCCC2)c1/C=C1\N=C(c2ccc(F)cc2)OC1=O ?
PfM18AAP inh: -3; IMP-1 inh: -2; VIM-2 inh: -3; CTSL1 counter: 70*

Results for Cc1ccc2cc3cc(C(=O)NCCCN4CC(C)CC(C)C4)oc3nc2c1 (stereo not given) ?
PfM18AAP inh: -11; IMP-1 inh: -2; VIM-2 inh: 10*; CTSL1 counter: 6

Results for c1ccc(-c2ccc3c(c2)c2c4n3CCN=C4CCC2)cc1 ?
PfM18AAP inh: -4; IMP-1 inh: 5.3*; VIM-2 inh: -1; CTSL1 counter: 4

What do the screens show for `Nc1c(C(=O)N2CCOCC2)sc2nc3c(cc12)CCCC3`?
PfM18AAP inh: 31*; IMP-1 inh: -4; VIM-2 inh: -2; CTSL1 counter: 8

What do the screens show for `Cc1cccc(N2CCN(C(=S)c3ccc([N+](=O)[O-])cc3)CC2)c1`?
PfM18AAP inh: 30*; IMP-1 inh: -3; VIM-2 inh: -3; CTSL1 counter: 4

What do the screens show for `Cc1nn(Cc2ccc(Cl)cc2Cl)c(C)c1NC(=O)c1ccc(COc2cc(Cl)ccc2Cl)o1`?
PfM18AAP inh: -5; IMP-1 inh: -1; VIM-2 inh: -3; CTSL1 counter: 2

Results for O=C(CN1CCCCC1)NNc1nc(-c2ccccc2)c2cc(Cl)ccc2n1 ?
PfM18AAP inh: -3; IMP-1 inh: -2; VIM-2 inh: 0; CTSL1 counter: -3

What do the screens show for `CCN1CCN(C(=O)c2ccc(C(F)(F)F)cc2)CC1`?
PfM18AAP inh: -1; IMP-1 inh: -1; VIM-2 inh: 0; CTSL1 counter: -1

Results for O=C(CSc1nnc(C2CC2)n1Cc1ccccc1)c1ccc(S(=O)(=O)N2CCOCC2)cc1 ?
PfM18AAP inh: 8; IMP-1 inh: -3; VIM-2 inh: 23*; CTSL1 counter: -1

Results for CC(Oc1cc2oc(=O)c3c(c2cc1Cl)CCC3)C(=O)NCCCN1CCCC1=O (stereo not given) ?
PfM18AAP inh: -3; IMP-1 inh: -5; VIM-2 inh: 9.1*; CTSL1 counter: 3

Results for c1ccc(-c2ccc3c(c2)NCCN3)cc1 ?
PfM18AAP inh: 4; IMP-1 inh: -11; VIM-2 inh: -2; CTSL1 counter: 0

Results for NC(=O)[C@@H]1CCCNc2c(I)cc([N+](=O)[O-])cc2C(=O)N[C@@H](CCCN=C(N)N)C(=O)N[C@@H](CCCN=C(N)N)C(=O)N1 ?
PfM18AAP inh: 1; IMP-1 inh: 12*; VIM-2 inh: 0; CTSL1 counter: 0

Results for Cc1cc(Cl)ccc1OCC(=O)NN1C(=O)C2C3C=CC(C3)C2C1=O (stereo not given) ?
PfM18AAP inh: 0; IMP-1 inh: -2; VIM-2 inh: -7; CTSL1 counter: -18

Results for Cc1nn(S(=O)(=O)c2ccccc2)c(C)c1S(=O)(=O)N1CCC(C)CC1 ?
PfM18AAP inh: 1; IMP-1 inh: -4; VIM-2 inh: -2; CTSL1 counter: -2

Results for COc1ccc2c(c1)Cc1sc(NC(C)=O)nc1-2 ?
PfM18AAP inh: 20; IMP-1 inh: 11*; VIM-2 inh: 3; CTSL1 counter: 3

Results for COc1ccc(C(C)C)cc1S(=O)(=O)n1ccnc1C ?
PfM18AAP inh: -7; IMP-1 inh: -2; VIM-2 inh: -2; CTSL1 counter: -1

High-throughput results (PubChem BioAssay)
